This note sets out measurements from article PMC5066155 (ACS Medicinal Chemistry Letters, 2016).

Read-outs that look alike come from different tables or passages of the source.

For data set [1], the system named is sPLA2 activity in HepG2 cells. The experiment in a line: sPLA2 activity inhibition in HepG2 cells. The format is cell-based. As to conditions: Homo sapiens, HepG2, read-out: sPLA2 activity inhibition IC50.
Data set [2] can be described thus: Toxicological profile in animals. The note with it: rats, dogs, and cynomolgus monkeys. The format is in vivo.
A further data set can be described thus: Pharmacokinetics in rat. As to conditions: in vivo, iv, 2 μmol/kg.
A short description of data set [3]: Pharmacokinetics in mouse. The note with it: in vivo, iv, 10 μmol/kg.
Data set [4] deals with cynomolgus monkey plasma sPLA2. The experiment in a line: In vitro sPLA2 inhibition in cynomolgus monkey plasma. It is filed as biochemical. As to conditions: read-out: ICu,50.
Data set [5] concerns human plasma sPLA2 activity. The experiment in a line: Human plasma sPLA2 inhibition assay. The format is biochemical. The method in brief: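 Inhibition of endogenous sPLA2 activity in human plasma, run by a previously established protocol. The plasma IC50 is converted to an unbound value: IC50 × Fu/100, where Fu = 100 − human plasma protein binding (%). Values are means of at least two experiments, with experimental error within 20% of the value.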

A short description of a further data set: Pharmacokinetics in dog. As to conditions: in vivo, iv, 1 μmol/kg.
Data set [6] deals with T1, sPLA2-IIa (Homo sapiens, UniProt P14555).
T1 sequence (P14555 21-144): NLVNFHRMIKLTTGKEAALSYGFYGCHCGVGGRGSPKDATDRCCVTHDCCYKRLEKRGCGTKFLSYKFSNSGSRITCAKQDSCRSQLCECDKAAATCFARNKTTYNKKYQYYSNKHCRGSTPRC
The experiment in a line: Ligand efficiency / ligand lipophilicity efficiency from sPLA2-IIa IC50. As to conditions: pIC50 (sPLA2-IIa) – logD.

Data set [7] deals with T1, sPLA2-IIa. The experiment in a line: sPLA2 inhibition assay using phosphatidylcholine as substrate. It is filed as biochemical. As to conditions: for increase in affinity/potency compared to 1: sPLA2-IIa, relative to compound 1.
Another data set deals with IKs (Homo sapiens, UniProt P51787). In words: IonWorks patch clamp, CHO cells expressing IKs. The format is cell-based.
The target in a further data set is T2, human OATP1B1 (Homo sapiens, UniProt Q9Y6L6).
T2 sequence (Q9Y6L6 1-691): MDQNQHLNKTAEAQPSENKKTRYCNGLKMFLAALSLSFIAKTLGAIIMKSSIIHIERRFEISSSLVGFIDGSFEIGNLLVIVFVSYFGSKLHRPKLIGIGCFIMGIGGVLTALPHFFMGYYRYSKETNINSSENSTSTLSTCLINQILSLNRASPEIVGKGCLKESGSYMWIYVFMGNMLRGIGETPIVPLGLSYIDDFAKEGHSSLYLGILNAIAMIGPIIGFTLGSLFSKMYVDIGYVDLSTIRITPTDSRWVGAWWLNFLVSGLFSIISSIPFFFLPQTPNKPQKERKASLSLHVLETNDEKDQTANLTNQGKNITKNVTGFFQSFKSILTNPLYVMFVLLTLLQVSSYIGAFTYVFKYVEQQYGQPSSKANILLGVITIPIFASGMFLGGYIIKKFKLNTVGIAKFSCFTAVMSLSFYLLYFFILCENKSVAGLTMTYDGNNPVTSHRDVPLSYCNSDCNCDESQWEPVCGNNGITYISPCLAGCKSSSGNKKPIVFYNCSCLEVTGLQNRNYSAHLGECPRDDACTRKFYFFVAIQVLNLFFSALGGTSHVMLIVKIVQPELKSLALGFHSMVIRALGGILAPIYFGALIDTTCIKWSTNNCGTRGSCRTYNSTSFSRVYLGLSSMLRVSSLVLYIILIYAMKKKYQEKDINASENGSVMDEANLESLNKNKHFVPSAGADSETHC
In words: Inhibition of pivastatin uptake to HEK293 cells transfected with human OATP1B1. It is filed as cell-based. In a few lines: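 HEK293 cells transfected with human OATP1B1 are used to measure the test compound's inhibition of pivastatin uptake into the cells. The IC50 is reported as an estimated value. Results are means of at least two experiments, with experimental error within 20% of the value.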

The target in a further data set is T3, sPLA2-V (Homo sapiens, UniProt P39877).
T3 sequence (P39877 21-138): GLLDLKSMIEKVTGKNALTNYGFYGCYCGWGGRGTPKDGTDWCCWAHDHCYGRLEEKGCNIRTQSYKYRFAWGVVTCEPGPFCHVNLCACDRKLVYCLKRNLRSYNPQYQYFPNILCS
In words: sPLA2 inhibition assay using phosphatidylcholine as substrate. It is filed as biochemical.

Data set [8] in a line: Intrinsic clearance in human hepatocytes. The format is in vitro ADME. As to conditions: pH 7.4.
Another data set has as its target T4, sPLA2-X (Homo sapiens, UniProt O15496).
T4 sequence (O15496 43-165): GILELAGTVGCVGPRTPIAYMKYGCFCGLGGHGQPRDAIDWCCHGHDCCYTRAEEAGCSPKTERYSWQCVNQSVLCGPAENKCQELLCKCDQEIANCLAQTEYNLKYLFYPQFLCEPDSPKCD
In words: sPLA2 inhibition assay using phosphatidylcholine as substrate. The format is biochemical.

Setting [9] is: read-out: plasma ICu,50, plasma sPLA2 IC50 × Fu/100.
The mark [10] stands for this setting: read-out: plasma ICu,50, plasma sPLA2 IC50 × Fu/100, NA = not active at maximum tested concentration (25 μM).

Chain of IKs (P51787 whole entry): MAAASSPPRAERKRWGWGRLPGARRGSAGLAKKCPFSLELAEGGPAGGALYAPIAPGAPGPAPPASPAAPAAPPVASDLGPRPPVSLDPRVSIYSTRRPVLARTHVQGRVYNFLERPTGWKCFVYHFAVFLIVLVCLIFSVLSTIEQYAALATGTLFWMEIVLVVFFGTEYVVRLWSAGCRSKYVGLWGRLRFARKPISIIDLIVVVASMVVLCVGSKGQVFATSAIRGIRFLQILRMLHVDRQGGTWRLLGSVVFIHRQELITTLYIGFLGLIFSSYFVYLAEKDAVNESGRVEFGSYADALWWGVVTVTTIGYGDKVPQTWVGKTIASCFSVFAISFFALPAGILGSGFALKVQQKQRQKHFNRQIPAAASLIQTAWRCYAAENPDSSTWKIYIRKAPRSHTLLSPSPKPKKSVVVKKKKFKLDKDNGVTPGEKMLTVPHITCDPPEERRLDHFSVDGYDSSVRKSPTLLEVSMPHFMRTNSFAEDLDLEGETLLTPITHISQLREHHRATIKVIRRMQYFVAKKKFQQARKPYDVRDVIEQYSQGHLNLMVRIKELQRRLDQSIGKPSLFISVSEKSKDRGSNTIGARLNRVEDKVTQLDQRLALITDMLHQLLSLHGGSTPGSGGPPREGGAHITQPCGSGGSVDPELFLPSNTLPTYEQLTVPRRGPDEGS

For `C[C@H](Cc1cccc(-c2cc(Cc3ccccc3)ccc2C(N)=O)c1)C(=O)O` [(R)-7], the IC50 in data set [1] was less than 14 nM; in data set [4], 1 nM; in data set [5] (setting [9]) it was 0.1 nM. In [2], the toxicological profile entry is on record as “favorable toxicological profile”. Further, the clearance (in general, the rate of elimination divided by the concentration) came out at 1 mL/min/kg in the data set “Pharmacokinetics in rat”, 9.2 mL/min/kg in data set [3] and 0.2 mL/min/kg in “Pharmacokinetics in dog”.
Consider `NC(=O)c1ccc(Cc2ccccc2)cc1` [Compound 1, 4-benzylbenzamide], for which the LLE on sPLA2-IIa [6] came out at 2.2. In addition, in data set [5] (setting [10]), the IC50 was 900 nM.
As for `NC(=O)c1ccc(Cc2ccccc2)cc1-c1cccc(CC(=O)O)c1` [Compound 3], the “increase in affinity/potency compared to 1” value at sPLA2-IIa [7] is on record as “more than 300 fold”.
In the case of `NC(=O)c1ccc(Cc2ccccc2)cc1-c1cccc(CCC(=O)O)c1` [Compound 4], the IC50 was greater than 33300 nM at IKs and 7 nM in [5] (setting [9]). For the same compound, the “increase in affinity/potency compared to 1” value at sPLA2-IIa [7] came out at 2000 fold. In addition, the clearance in “Pharmacokinetics in rat” (Sprague-Dawley) was 1 mL/min/kg.
As to `CC(Cc1cccc(-c2cc(Cc3ccccc3)ccc2C(N)=O)c1)C(=O)O` (stereo not shown) [Compound 7], the IC50 against human OATP1B1 was greater than 25000 nM.
Regarding `CCC(Cc1cccc(-c2cc(Cc3ccccc3)ccc2C(N)=O)c1)C(=O)O` (stereo not shown) [Compound 8], the IC50 in [5] (setting [9]) amounted to 0.8 nM.
On to `NC(=O)c1ccc(Cc2ccccc2)cc1-c1cccc(CC2(C(=O)O)CC2)c1` [Compound 9], for which the IC50 at sPLA2-IIa [7] was 18 nM; at sPLA2-V, 250 nM; in data set [5] (setting [9]), 0.9 nM; against sPLA2-X, 580 nM. Further, the hepatocyte CLint – broadly, the rate of metabolic loss divided by the concentration – at 1 µM in [8] stood at 21 µL/min/1e6 cells.
For the compound `CCc1c(C(=O)C(N)=O)c2c(OCC(=O)O)cccc2n1Cc1ccccc1` [varespladib, reference compound], in data set [5] (setting [10]), the IC50 came out at 8 nM.
